Experiments:
[1] = target: T1, Phosphotyrosine protein phosphatase (Mycobacterium tuberculosis, UniProt A0A045ISB3); test: Inhibition of Mycobacterium tuberculosis His-tagged PtpB expressed in Escherichia coli Rosetta 2 (DE3) using pNPP as substrate after 30 mins by spectrophotometric method
T1 sequence (A0A045ISB3 whole entry): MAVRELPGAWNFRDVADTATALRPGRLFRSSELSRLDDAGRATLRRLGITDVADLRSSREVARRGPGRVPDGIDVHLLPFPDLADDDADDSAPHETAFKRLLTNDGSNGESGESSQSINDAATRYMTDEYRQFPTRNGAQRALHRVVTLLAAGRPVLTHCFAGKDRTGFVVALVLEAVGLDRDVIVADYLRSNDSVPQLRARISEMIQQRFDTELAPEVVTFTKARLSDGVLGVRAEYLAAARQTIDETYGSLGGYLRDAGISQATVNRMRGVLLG

[2] = target: T2, Tyrosine-protein phosphatase non-receptor type 1 (Homo sapiens, UniProt P18031); test: Inhibition of human PTPN1 expressed in Escherichia coli Rosetta 2 (DE3) using pNPP as substrate after 45 mins by spectrophotometric method
T2 sequence (P18031 whole entry): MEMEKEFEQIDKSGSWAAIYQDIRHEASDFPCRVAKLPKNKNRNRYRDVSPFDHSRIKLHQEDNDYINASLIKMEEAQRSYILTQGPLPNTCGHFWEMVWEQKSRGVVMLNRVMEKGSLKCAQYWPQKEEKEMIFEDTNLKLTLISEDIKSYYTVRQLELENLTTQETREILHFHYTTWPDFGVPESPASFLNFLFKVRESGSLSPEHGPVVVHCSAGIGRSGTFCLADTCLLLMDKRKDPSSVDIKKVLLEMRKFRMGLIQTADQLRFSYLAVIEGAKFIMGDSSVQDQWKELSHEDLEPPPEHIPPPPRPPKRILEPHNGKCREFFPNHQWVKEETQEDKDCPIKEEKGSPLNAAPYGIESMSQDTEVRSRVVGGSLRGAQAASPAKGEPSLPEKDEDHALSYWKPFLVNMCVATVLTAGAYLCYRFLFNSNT

[3] = target: T3, Tyrosine-protein phosphatase non-receptor type 2 (Homo sapiens, UniProt P17706); test: Inhibition of human PTPN2 expressed in Escherichia coli Rosetta 2 (DE3) using pNPP as substrate after 45 mins by spectrophotometric method
T3 sequence (P17706 whole entry): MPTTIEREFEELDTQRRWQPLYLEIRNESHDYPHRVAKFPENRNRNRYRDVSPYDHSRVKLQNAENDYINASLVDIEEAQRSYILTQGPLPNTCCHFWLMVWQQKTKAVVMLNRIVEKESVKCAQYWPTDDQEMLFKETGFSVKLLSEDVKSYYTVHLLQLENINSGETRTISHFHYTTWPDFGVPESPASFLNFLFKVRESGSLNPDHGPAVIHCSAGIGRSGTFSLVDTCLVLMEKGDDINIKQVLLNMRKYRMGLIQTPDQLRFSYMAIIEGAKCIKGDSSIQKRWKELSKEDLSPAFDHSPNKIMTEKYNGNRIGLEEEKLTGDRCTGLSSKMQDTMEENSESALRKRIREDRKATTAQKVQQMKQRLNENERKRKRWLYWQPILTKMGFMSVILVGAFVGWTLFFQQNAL

[4] = target: T4, Tyrosine-protein phosphatase non-receptor type 5 (Homo sapiens, UniProt P54829); test: Inhibition of human PTPN5 expressed in Escherichia coli Rosetta 2 (DE3) using pNPP as substrate after 45 mins by spectrophotometric method
T4 sequence (P54829 whole entry): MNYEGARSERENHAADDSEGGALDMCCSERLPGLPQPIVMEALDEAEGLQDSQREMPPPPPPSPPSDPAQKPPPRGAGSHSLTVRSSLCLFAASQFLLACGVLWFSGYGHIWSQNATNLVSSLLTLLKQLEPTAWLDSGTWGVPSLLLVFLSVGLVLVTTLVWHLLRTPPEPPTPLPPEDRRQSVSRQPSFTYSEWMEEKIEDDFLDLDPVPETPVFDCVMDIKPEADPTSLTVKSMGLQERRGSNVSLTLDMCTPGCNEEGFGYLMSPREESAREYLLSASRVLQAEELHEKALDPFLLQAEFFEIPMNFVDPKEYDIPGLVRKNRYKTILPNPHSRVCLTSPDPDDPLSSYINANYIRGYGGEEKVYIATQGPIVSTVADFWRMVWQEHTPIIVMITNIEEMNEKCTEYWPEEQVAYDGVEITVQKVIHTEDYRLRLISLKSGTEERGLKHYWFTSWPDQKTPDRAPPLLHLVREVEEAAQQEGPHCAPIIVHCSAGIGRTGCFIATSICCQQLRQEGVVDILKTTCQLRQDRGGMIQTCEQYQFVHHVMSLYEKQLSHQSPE

[5] = test system: Mycobacterium tuberculosis; test: Antitubercular activity against Mycobacterium tuberculosis H37Rv after 5 days at 200 uM relative to control; format: functional; conditions: 120 h
How it was run: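 M. tuberculosis grown in liquid culture with compound at a fixed 200 μM for 5 days. Growth inhibition expressed as percent of control.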

[6] = Inhibition of refolded rhodanese (unknown origin) preincubated with Escherichia coli GroEL/GroES for 60 mins by measuring rhodanese enzyme activity followed by compound addition by Fe(SCN)3 dye based spectrometric analysis; parameters: species or system Homo sapiens
[7] = target: T5, Malate dehydrogenase, mitochondrial (Sus scrofa, UniProt P00346); test: Inhibition of refolded pig heart mitochondrial MDH preincubated with Escherichia coli GroEL/GroES for 45 mins using sodium mesoxalate as substrate followed by compound addition and measured after 20 to 30 mins by spectrometric analysis
T5 sequence (P00346 whole entry): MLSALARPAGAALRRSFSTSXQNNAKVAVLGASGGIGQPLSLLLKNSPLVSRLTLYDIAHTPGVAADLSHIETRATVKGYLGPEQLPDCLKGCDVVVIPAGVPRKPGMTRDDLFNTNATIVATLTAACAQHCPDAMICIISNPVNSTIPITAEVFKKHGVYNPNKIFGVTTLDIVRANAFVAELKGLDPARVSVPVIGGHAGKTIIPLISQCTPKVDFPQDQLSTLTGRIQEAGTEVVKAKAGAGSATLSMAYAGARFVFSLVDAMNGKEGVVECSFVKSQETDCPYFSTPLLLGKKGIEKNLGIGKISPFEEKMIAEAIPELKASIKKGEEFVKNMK

E. coli GroEL/ES [8] = target: T6, E. coli GroEL/ES (Escherichia coli, UniProt P0A6F5); test: Inhibition of Escherichia coli GroEL expressed in Escherichia coli DH5alpha/Escherichia coli GroES expressed in Escherichia coli BL21 (DE3) assessed as reduction in GroEL/GroES-mediated denatured rhodanese refolding by measuring rhodanese enzyme activity after 45 mins by Fe(SCN)3 dye based spectrometric analysis
T6 sequence (P0A6F5 whole entry, looked up): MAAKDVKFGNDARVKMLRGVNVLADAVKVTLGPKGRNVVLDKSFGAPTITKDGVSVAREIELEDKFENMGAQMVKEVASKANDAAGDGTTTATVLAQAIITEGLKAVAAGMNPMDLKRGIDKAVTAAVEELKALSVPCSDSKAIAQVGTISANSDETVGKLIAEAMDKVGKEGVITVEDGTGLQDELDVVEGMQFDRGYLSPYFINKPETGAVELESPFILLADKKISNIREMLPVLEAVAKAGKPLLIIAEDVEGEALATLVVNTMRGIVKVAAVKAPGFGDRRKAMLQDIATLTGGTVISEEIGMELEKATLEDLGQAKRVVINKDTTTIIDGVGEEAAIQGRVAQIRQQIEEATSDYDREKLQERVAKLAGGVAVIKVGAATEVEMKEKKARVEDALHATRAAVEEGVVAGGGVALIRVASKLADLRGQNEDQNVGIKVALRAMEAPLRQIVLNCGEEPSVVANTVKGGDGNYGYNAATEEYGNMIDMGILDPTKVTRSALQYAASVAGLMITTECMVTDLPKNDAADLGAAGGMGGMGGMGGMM

E. coli GroEL/ES [9] = target: T6, E. coli GroEL/ES; test: Inhibition of Escherichia coli GroEL expressed in Escherichia coliDH5alpha/Escherichia coli GroES expressed in Escherichia coli BL21 (DE3) assessed as reduction in GroEL/GroES-mediated denatured pig heart mitochondrial MDH refolding by measuring MDH enzyme activity using sodium mesoxalate as substrate after 20 to 40 mins by spectrometric analysis
HSP60/HSP10 = HSP60/HSP10 (Homo sapiens, UniProt P10809); test: Inhibition of human HSP60 expressed in Escherichia coli Rosetta 2(DE3)/human HSP10 expressed in Escherichia coli Rosetta 2(DE3) pLysS cells assessed as reduction in HSP60/HSP10-mediated denatured pig heart mitochondrial MDH refolding by measuring MDH enzyme activity using sodium mesoxalate as substrate after 40 to 60 mins by spectrometric analysis
HSP60/HSP10, sequence (P10809 whole entry): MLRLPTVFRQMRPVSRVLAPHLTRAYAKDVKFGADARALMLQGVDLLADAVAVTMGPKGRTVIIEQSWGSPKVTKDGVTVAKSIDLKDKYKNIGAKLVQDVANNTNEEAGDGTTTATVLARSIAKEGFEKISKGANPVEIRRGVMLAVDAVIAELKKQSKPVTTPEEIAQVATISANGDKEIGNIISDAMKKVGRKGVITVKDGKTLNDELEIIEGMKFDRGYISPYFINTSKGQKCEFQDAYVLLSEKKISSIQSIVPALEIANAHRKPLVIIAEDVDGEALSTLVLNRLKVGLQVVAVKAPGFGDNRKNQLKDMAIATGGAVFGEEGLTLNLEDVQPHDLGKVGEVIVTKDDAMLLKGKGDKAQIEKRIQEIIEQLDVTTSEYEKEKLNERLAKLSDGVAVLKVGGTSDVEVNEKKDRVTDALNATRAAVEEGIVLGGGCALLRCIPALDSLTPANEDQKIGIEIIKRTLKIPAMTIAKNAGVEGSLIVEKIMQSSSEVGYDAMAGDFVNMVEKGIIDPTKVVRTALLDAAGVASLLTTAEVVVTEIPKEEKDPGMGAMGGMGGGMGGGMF
HSP60/HSP10, sequence (P61604 whole entry, further chain): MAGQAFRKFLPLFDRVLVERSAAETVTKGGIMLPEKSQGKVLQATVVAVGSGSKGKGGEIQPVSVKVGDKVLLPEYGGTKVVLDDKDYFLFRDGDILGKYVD

[10] = Cytotoxicity against human THLE3 cells assessed as reduction in cell viability after 48 hrs by Alamar blue assay; format: cell-based
How it was run: (§1)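 Alamar Blue viability read-out. Human liver (THLE-3) and kidney (HEK 293) cells incubated with compound for 48 h. Tested in dose-response to derive CC50.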

[11] = Cytotoxicity against human HEK293 cells assessed as reduction in cell viability after 48 hrs by Alamar blue assay; format: cell-based; how it was run: as §1
[12] = test system: Mycobacterium tuberculosis; test: Antitubercular activity against Mycobacterium tuberculosis H37Rv after 5 days; format: functional, organism-based; conditions: 120 h

Row | SMILES | IC50 [1] | IC50 [2] | IC50 [3] | IC50 [4] | inhibition at 200 µM [5] | IC50 [6] | IC50 [7] | IC50 (E. coli GroEL/ES [8]) | IC50 (E. coli GroEL/ES [9]) | IC50 (HSP60/HSP10) | CC50 at 48 h [10] | CC50 at 48 h [11] | EC50 [12]
1 | O=S(=O)(Nc1ccc2oc(-c3ccccc3)nc2c1)c1ccccc1Cl | 50 µM | 40 µM | 42 µM | 35 µM | 13% | > 100 µM | > 63 µM | 103 µM | 90 µM | > 100 µM | 43 µM | 73 µM | 
2 | CS(=O)(=O)Nc1ccc(-c2nc3ccccc3o2)cc1 | > 100 µM | > 100 µM | > 100 µM | > 100 µM | 23% | > 100 µM | > 63 µM | > 250 µM | > 100 µM | > 100 µM | > 100 µM | > 100 µM | 
3 | O=S(=O)(Nc1ccc2oc(-c3ccccc3)nc2c1)c1ccccc1C(F)(F)F | 58 µM | 44 µM | 55 µM | 37 µM | 45% | > 100 µM | > 63 µM | 162 µM | 92 µM | > 100 µM | 59 µM | 80 µM | 
4 | COc1ccccc1S(=O)(=O)Nc1ccc2oc(-c3ccccc3)nc2c1 | 67 µM | 37 µM | 34 µM | 38 µM | 3% | > 100 µM | > 63 µM | 89 µM | 85 µM | > 100 µM | 29 µM | 41 µM | 
5 | O=S(=O)(Nc1ccc2oc(-c3ccccc3)nc2c1)c1ccc(F)cc1 | 85 µM | 78 µM | 61 µM | 41 µM | 47% | > 100 µM | > 63 µM | 195 µM | > 100 µM | > 100 µM | 38 µM | 68 µM | 
6 | O=S(=O)(Nc1ccc2oc(-c3ccccc3)nc2c1)c1cccc(O)c1 | 98 µM | > 100 µM | > 100 µM | 72 µM | 3% | > 100 µM | > 63 µM | 103 µM | 58 µM | 76 µM | 79 µM | > 100 µM | 
7 | O=S(=O)(Nc1ccc2oc(-c3ccccc3)nc2c1)c1ccccc1F | 80 µM | 59 µM | 69 µM | 44 µM | 12% | > 100 µM | > 63 µM | 171 µM | > 100 µM | > 100 µM | 53 µM | 72 µM | 
8 | O=S(=O)(Nc1ccc2oc(-c3ccccc3)nc2c1)c1cccc(F)c1 | 93 µM | 71 µM | > 100 µM | 42 µM | 56% | > 100 µM | > 63 µM |  |  | > 100 µM | 41 µM | 68 µM | > 200 µM
9 | O=S(=O)(Nc1ccc(-c2nc3ccccc3o2)cc1)c1ccc(O)cc1 | 93 µM | 70 µM | > 100 µM | 81 µM | 77% | > 100 µM | > 63 µM |  |  | 78 µM | > 100 µM | > 100 µM | > 200 µM
10 | COc1cccc(S(=O)(=O)Nc2ccc(-c3nc4ccccc4o3)cc2)c1 | 67 µM | 51 µM | 67 µM | 48 µM | 74% | > 100 µM | > 63 µM |  |  | 80 µM | 84 µM | > 100 µM | 156 µM

From ChEMBL document CHEMBL4387722
